Each block holds one compound with its values, some of them ahead of it.
Columns and labels:
[1] = target: Pancreatic elastase (Sus scrofa) (UniProt P08419+P00772); test: (§1) Kinetic constant was determined from the initial rates of enzymatic hydrolysis by the Lineweaver-Burke method against elastase at a concentration of 1.4 uM; type: protein assay
Outline: (§2)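 Porcine pancreatic elastase assayed in 67 mM Tris-HCl pH 8.8 at 37 °C in a thermostatted cuvette. Specific activity was checked with orcein-elastin before each experiment. Leaving-group fluorescence was read at 410/550 nm (MAQ+) or 355/550 nm (6-AQ). Kinetic constants came from initial rates by Lineweaver–Burk analysis.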

[2] = (§3) Ratio of Kcat to Km of the compound
[3] = tested on: C[C@H](NC(=O)OCc1ccccc1)C(=O)N[C@@H](C)C(=O)Nc1ccc2c(ccc[n+]2C)c1; test: as §1; type: protein assay; outline: as §2
[4] = tested on: C[C@H](NC(=O)OCc1ccccc1)C(=O)N[C@@H](C)C(=O)N[C@@H](C)C(=O)Nc1ccc2c(ccc[n+]2C)c1; test: as §1; type: protein assay; outline: as §2
[5] = tested on: C[C@H](NC(=O)CCC(=O)O)C(=O)N[C@@H](C)C(=O)N[C@@H](C)C(=O)Nc1ccc2ncccc2c1; test: as §1; type: protein assay; outline: as §2
[6] = tested on: C[n+]1cccc2cc(NC(=O)[C@H](Cc3ccccc3)NC(=O)OCc3ccccc3)ccc21; test: Kinetic constant was determined from the initial rates of enzymatic hydrolysis by the Lineweaver-Burke method against chymotrypsin enzyme at a concentration of 2.0 uM; conditions: Sus scrofa
Outline: (§4)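 Chymotrypsin assayed in 50 mM Tris-HCl pH 8.0 with 10 mM CaCl2 at 25 °C. Active enzyme was titrated with 2-nitro-4-carboxyphenyl diphenylcarbamate. Product release was followed fluorimetrically, with excitation 410 nm and emission 550 nm for MAQ+, and 355/550 nm for 6-AQ. Constants were taken from initial hydrolysis rates by Lineweaver–Burk plots.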

[7] = target: Chymotrypsinogen B (Homo sapiens) (UniProt P17538); test: Kinetic constant was determined from the initial rates of enzymatic hydrolysis by the Lineweaver-Burke method against alpha-chymotrypsin enzyme at a concentration of 2.0 uM; conditions: Sus scrofa; outline: as §4
Chymotrypsinogen B (Homo sapiens), sequence (P17538 34-164 limits assumed, other chains not shown): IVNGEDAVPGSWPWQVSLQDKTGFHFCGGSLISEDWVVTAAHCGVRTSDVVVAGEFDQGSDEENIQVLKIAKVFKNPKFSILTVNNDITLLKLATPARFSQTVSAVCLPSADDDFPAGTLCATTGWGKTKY
Chymotrypsinogen B (Homo sapiens), sequence (P17538 167-263 limits assumed, other chains not shown): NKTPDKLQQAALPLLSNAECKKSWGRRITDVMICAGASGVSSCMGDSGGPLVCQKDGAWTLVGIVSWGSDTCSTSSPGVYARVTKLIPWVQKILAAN

[8] = target: Chymotrypsinogen B (Homo sapiens) (UniProt P17538); test: as §3; conditions: Sus scrofa
[9] = target: Serine protease 1 (Homo sapiens) (UniProt P07477); test: Kinetic constant was determined from the initial rates of enzymatic hydrolysis by the Lineweaver-Burke method against trypsin enzyme at a concentration of 1.0 uM; conditions: Sus scrofa
Serine protease 1 (Homo sapiens), sequence (P07477 whole entry): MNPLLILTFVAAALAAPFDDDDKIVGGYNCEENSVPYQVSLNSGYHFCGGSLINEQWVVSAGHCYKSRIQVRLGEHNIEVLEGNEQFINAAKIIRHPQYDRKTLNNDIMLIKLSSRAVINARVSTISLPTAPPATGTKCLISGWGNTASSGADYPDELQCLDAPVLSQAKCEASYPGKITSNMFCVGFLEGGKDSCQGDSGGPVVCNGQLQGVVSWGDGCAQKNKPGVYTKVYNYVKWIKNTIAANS
Outline: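 Trypsin, active-site titrated with p-nitrophenyl p-guanidinobenzoate, was used in 46 mM Tris-HCl pH 8.1 containing 11 mM CaCl2 at 25 °C. Hydrolysis was monitored by fluorescence, with excitation/emission 410/550 nm for MAQ+ and 355/550 nm for 6-AQ. Initial rates were fitted by the Lineweaver–Burk method.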

[10] = target: Serine protease 1 (Homo sapiens) (UniProt P07477); test: as §3; conditions: Sus scrofa

Pancreatic elastase (Sus scrofa) (from UniProt P08419+P00772), sequence (P00772 whole entry, looked up): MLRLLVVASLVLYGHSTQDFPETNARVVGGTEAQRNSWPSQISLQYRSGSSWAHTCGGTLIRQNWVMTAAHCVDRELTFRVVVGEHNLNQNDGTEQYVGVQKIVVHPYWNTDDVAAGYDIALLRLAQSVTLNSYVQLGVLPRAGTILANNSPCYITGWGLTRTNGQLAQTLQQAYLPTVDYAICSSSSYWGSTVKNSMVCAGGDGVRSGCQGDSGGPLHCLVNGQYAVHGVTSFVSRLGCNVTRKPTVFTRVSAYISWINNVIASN
Pancreatic elastase (Sus scrofa) (from UniProt P08419+P00772), sequence (P08419 whole entry, looked up): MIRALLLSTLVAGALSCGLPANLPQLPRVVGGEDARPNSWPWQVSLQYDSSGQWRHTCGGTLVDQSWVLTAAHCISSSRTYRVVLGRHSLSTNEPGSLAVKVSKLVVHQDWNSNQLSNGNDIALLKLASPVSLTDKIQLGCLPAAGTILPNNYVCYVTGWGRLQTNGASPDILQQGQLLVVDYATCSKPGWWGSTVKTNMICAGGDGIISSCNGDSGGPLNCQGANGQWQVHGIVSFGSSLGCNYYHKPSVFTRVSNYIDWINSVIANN

Compound: C[C@H](NC(=O)CCC(=O)O)C(=O)N[C@@H](C)C(=O)N[C@@H](C)C(=O)Nc1ccc2ncccc2c1
k cat [1]: 1.7 s⁻¹
Ratio [2]: 3400 M⁻¹ s⁻¹

Compound: Pancreatic elastase (Sus scrofa) (from UniProt P08419+P00772)
Km [3]: 4170 µM
Km [4]: 230 µM
Km [5]: 500 µM

Compound: Chymotrypsinogen A (Bos taurus) (from UniProt P00766)
Km [6]: 180 µM

Compound: C[n+]1cccc2cc(NC(=O)[C@H](Cc3ccccc3)NC(=O)OCc3ccccc3)ccc21
k cat [7]: 0.4 s⁻¹
Ratio [8]: 2220 M⁻¹ s⁻¹

Compound: O=C(O)CCCC(=O)N[C@@H](Cc1ccccc1)C(=O)Nc1ccc2ncccc2c1
k cat [7]: 0.14 s⁻¹
Ratio [8]: 79 M⁻¹ s⁻¹

Compound: N=C(N)NCCCC(NC(=O)c1ccccc1)C(=O)Nc1ccc2ncccc2c1 (stereo not drawn)
k cat [9]: 0.6 s⁻¹
Ratio [10]: 1500 M⁻¹ s⁻¹

Results, then the compound that gave them:

k cat [1]: 0.043 s⁻¹
Ratio [2]: 10 M⁻¹ s⁻¹
Compound: C[C@H](NC(=O)OCc1ccccc1)C(=O)N[C@@H](C)C(=O)Nc1ccc2c(ccc[n+]2C)c1

k cat [1]: 1.09 s⁻¹
Ratio [2]: 4740 M⁻¹ s⁻¹
Compound: C[C@H](NC(=O)OCc1ccccc1)C(=O)N[C@@H](C)C(=O)N[C@@H](C)C(=O)Nc1ccc2c(ccc[n+]2C)c1

k cat [9]: 0.14 s⁻¹
Ratio [10]: 636 M⁻¹ s⁻¹
Compound: C[n+]1cccc2cc(NC(=O)C(CCCN=C(N)N)NC(=O)c3ccccc3)ccc21 (stereo not drawn)

Source: ChEMBL document CHEMBL1122724, “Synthesis and kinetic studies of protease substrates containing the 1-methyl-6-aminoquinolinium ion as a fluorogenic leaving group” (J Med Chem, 1984)
